Values after ≈ are worked out from the molar mass of the structure shown. Active and inactive are the calls of the source. The rule behind the calls is not given here.
Experiments:
[1] = test system: Mycobacterium tuberculosis; experiment: Antimycobacterial activity against Mycobacterium tuberculosis CNCTC My 331/88 after 14 days by micromethod; format: functional; conditions: CNCTC My 331/88, 336 h
How it was run: (§1)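 MIC by micromethod in Šula semisynthetic medium. Compounds added as DMSO solutions at 1000, 500, 250, 125, 62, 32, 16, 8, 4 and 2 µmol/L. Incubated at 37 °C and read at 14 and 21 days. MIC taken as the lowest concentration that inhibited mycobacterial growth, expressed in µmol/L. INH run as standard. Strains from CNCTC.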

[2] = test system: Mycobacterium tuberculosis; experiment: Antimycobacterial activity against Mycobacterium tuberculosis CNCTC My 331/88 after 21 days by micromethod; format: functional; conditions: CNCTC My 331/88, 504 h; how it was run: as §1
[3] = test system: Mycobacterium kansasii; experiment: Antimycobacterial activity against Mycobacterium kansasii CNCTC My 235/80 after 14 days by micromethod; format: functional; conditions: CNCTC My 235/80, 336 h
How it was run: (§2)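 Micromethod MIC in Šula semisynthetic medium, with compounds added as DMSO solutions at 1000, 500, 250, 125, 62, 32, 16, 8, 4 and 2 µmol/L. Cultures were incubated at 37 °C, and M. kansasii was read at 7, 14 and 21 days. MIC is the lowest concentration at which mycobacterial growth was inhibited. INH served as standard. Strain 6509/96 was a clinical isolate.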

[4] = test system: L929; experiment: Growth inhibition of mouse L929 cells; format: functional
How it was run: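 Antiproliferative assay on adherent L-929 monolayers exposed to 10 concentrations of compound. Cells were fixed with glutaraldehyde, stained with 0.05% methylene blue for 15 min, washed, and the dye eluted with 0.33 N HCl. OD was read at 630 nm, and GI50 is the concentration giving 50% growth inhibition.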

[5] = test system: K562; experiment: Growth inhibition of human K562 cells; format: functional
How it was run: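 K-562 suspension cultures in microplates were exposed to 10 concentrations of compound. Each well was diluted 1:50 in CASYTON and counted with a CASY 1 electronic cell analyzer (150 µm aperture), using the mean of three successive 0.4 mL counts. GI50 is the point where the concentration-response curve of cell counts/mL relative to control crosses the 50% line.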

[6] = test system: Mycobacterium kansasii; experiment: Antimycobacterial activity against Mycobacterium kansasii CNCTC My 235/80 after 21 days by micromethod; format: functional; conditions: CNCTC My 235/80, 504 h; how it was run: as §2
[7] = test system: HeLa; experiment: Cytotoxicity against human HeLa cells; format: functional
How it was run: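 Adherent HeLa monolayers were incubated with 10 concentrations of compound, then glutaraldehyde-fixed and stained with 0.05% methylene blue for 15 min. After gentle washing, the stain was eluted with 0.33 N HCl and absorbance read at 630 nm. CC50 is the concentration causing 50% cytotoxic (lytic) effect.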

[8] = test system: Mycobacterium avium; experiment: Antimycobacterial activity against Mycobacterium avium CNCTC My 330/88 after 21 days by micromethod; format: functional; conditions: CNCTC My 330/88, 504 h; how it was run: as §1
[9] = test system: Mycobacterium kansasii; experiment: Antimycobacterial activity against Mycobacterium kansasii CNCTC My 235/80 after 7 days by micromethod; format: functional; conditions: CNCTC My 235/80, 168 h; how it was run: as §2
[10] = test system: Mycobacterium kansasii; experiment: Antimycobacterial activity against Mycobacterium kansasii 6509/96 after 21 days by micromethod; format: functional; conditions: 6509/96, 504 h; how it was run: as §2
[11] = test system: Mycobacterium kansasii; experiment: Antimycobacterial activity against Mycobacterium kansasii 6509/96 after 14 days by micromethod; format: functional; conditions: 6509/96, 336 h; how it was run: as §2
[12] = test system: Mycobacterium avium; experiment: Antimycobacterial activity against Mycobacterium avium CNCTC My 330/88 after 14 days by micromethod; format: functional; conditions: CNCTC My 330/88, 336 h; how it was run: as §1
[13] = test system: Mycobacterium kansasii; experiment: Antimycobacterial activity against Mycobacterium kansasii 6509/96 after 7 days by micromethod; format: functional; conditions: 6509/96, 168 h; how it was run: as §2
[14] = test system: Tetranychus urticae; experiment: Insecticidal activity against glasshouse red spider mite larvae; format: functional, organism-based
[15] = test system: Tetranychus urticae; experiment: Insecticidal activity against glasshouse red spider mite egg; format: functional

Structure (SMILES): O=[N+]([O-])c1cc(CSc2nc3ccccc3o2)cc([N+](=O)[O-])c1
- MIC [1]: 8 µM (≈ 2.65 µg/mL)
- MIC [2]: 8 µM (≈ 2.65 µg/mL)
- MIC [3]: 4 µM (≈ 1.33 µg/mL)
- GI50 [4]: 22.4 µg/mL (≈ 67.6 µM)
- GI50 [5]: 9.2 µg/mL (≈ 27.8 µM)
- MIC [6]: 4 µM (≈ 1.33 µg/mL)
- CC50 [7]: > 50 µg/mL
- MIC [8]: > 32 µM
- MIC [9]: 2 µM (≈ 0.663 µg/mL)
- MIC [10]: 8 µM (≈ 2.65 µg/mL)
- MIC [11]: 8 µM (≈ 2.65 µg/mL)
- MIC [12]: > 16 µM
- MIC [13]: 4 µM (≈ 1.33 µg/mL)

Structure (SMILES): Clc1ccc(CSc2nc3ccccc3o2)cc1
- MIC [1]: 250 µM (≈ 68.9 µg/mL)
- MIC [2]: > 500 µM
- MIC [3]: 62 µM (≈ 17.1 µg/mL)
- Activity [14]: Active
- Activity [15]: Active
- MIC [6]: 125 µM (≈ 34.5 µg/mL)
- MIC [8]: 62 µM (≈ 17.1 µg/mL)
- MIC [9]: 32 µM (≈ 8.82 µg/mL)
- MIC [10]: 125 µM (≈ 34.5 µg/mL)
- MIC [11]: 62 µM (≈ 17.1 µg/mL)
- MIC [12]: 62 µM (≈ 17.1 µg/mL)
- MIC [13]: 32 µM (≈ 8.82 µg/mL)

Structure (SMILES): NC(=S)c1cccc(CSc2nc3ccccc3o2)c1
- MIC [1]: 8 µM (≈ 2.4 µg/mL)
- MIC [2]: 16 µM (≈ 4.81 µg/mL)
- MIC [3]: 32 µM (≈ 9.61 µg/mL)
- GI50 [4]: 17.3 µg/mL (≈ 57.6 µM)
- GI50 [5]: 5.5 µg/mL (≈ 18.3 µM)
- MIC [6]: 32 µM (≈ 9.61 µg/mL)
- CC50 [7]: 21.6 µg/mL (≈ 71.9 µM)
- MIC [8]: 62 µM (≈ 18.6 µg/mL)
- MIC [9]: 8 µM (≈ 2.4 µg/mL)
- MIC [10]: 32 µM (≈ 9.61 µg/mL)
- MIC [11]: 32 µM (≈ 9.61 µg/mL)
- MIC [12]: 62 µM (≈ 18.6 µg/mL)
- MIC [13]: 8 µM (≈ 2.4 µg/mL)
